Compounds with a hit are over-represented: about 2.4% of the library has one in this group of screens.
Runt-SMMHC FRET – blocks binding of human RUNX1 Runt domain to CBFb-SMMHC; Cerulean-Runt/Venus-CBFb-SMMHC FRET ratio 530/480, 1 h; inhibition, % at 20 µM; 0.74% of 220,000 active; AID 1434;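 active means mean inhibition across duplicate retests at 20 µM reaching about 50%, limit read from the data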;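 further: 0% = DMSO wells and 100% = wells with excess untagged CBFb-SMMHC; inhibitors lower the FRET ratio by blocking Runt binding to CBFb-SMMHC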
MEX-5 binding – C. elegans MEX-5 TCR-2 RNA binding activity; Q9XUB2; AID 1832; 0.38% of 300,000 active; MEX-5/FITC-TCR2 RNA binding, fluorescence polarization; stronger effect = lower value; activity score (negative = inhibition of binding), % at 10 µM;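 active means inhibition past about -25% in most replicates, and total fluorescence under double the plate's negative control median, limit read from the data; inconclusive means replicates evenly split on the limit, or fluorescence at least double controls; inactive means too little inhibition in most replicates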;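 further: 0% = DMSO and -100% = 5 µM competing unlabeled TCR2 RNA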
RanGTP-Impb inh – disruptors of Ran-importin-beta complex formation – biochemical, FRET, CFP-Ran, YFP-importin-beta, homogeneous, primary screen; cell-free CFP-Ran/YFP-importin-beta FRET ratio; inhibition, % (test concentration not listed); 1.1% of 300,000 active; AID 2216;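 active means more than half of the replicate wells show a fall in the fluorescence ratio signal beyond about 16%, limit read from the data, passing the limit was not always enough; inconclusive means exactly half of the replicate wells pass the set limit; inactive means fewer than half of replicates pass the limit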;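 further: 0% = DMSO wells and 100% = Ran loaded with GDP instead of GTP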
Runt-CBFb FRET – blocks binding of human RUNX1 Runt domain to CBFb | Q01196+Q13951 | Cerulean-Runt/Venus-CBFb FRET ratio 530/480, 1 h | inhibition, % at 20 µM | 0.46% of 220,000 active | AID 1496;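 active means inhibition over about 50% at 20 µM in the single-dose screen, limit read from the data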;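 further: 0% = DMSO wells and 100% = excess unlabeled CBFb competitor control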
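Schedule: protein complex preformed 1 h, compound exposure 1 h, room temperature, dark; test system: Cerulean-labeled Runt domain protein; amount: 100 nM per protein; buffer or medium: Tris 50 mM pH 7.5, KCl, K2SO4, 0.01% BSA; read-out: loss of energy transfer signal; detection: FRET fluorescence; controls: 5 µM unlabeled CBFb as full-inhibition high control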
EBV gp42 block – blocks Epstein-Barr virus glycoprotein 42 binding; Q1HVG2; 0.42% of 220,000 active; inhibition, % (tested at 21.74 µM); Fluorescence polarization binding assay, mP read-out; in the data active means inhibition above about 50%
LANA-H2B inh – blocks KSHV LANA binding to histone H2A/H2B | Q9QR71 | cell-free LANA-H2A/H2B peptide, fluorescence polarization | inhibition, % (test concentration not listed) | 0.6% of 320,000 active; in the data active means inhibition mostly above about 10%, no sharp cut-off; inactive means mostly below about 6.7%
Numbers without * were called inactive; i = inactive; ? = inconclusive; nt = no result shown; + = active, no number.

SMILES	Runt-SMMHC FRET	MEX-5 binding	RanGTP-Impb inh	Runt-CBFb FRET	EBV gp42 block	LANA-H2B inh
Cc1cccc(CN2CCCC(C(=O)N3CCc4ccccc4C3)C2)c1 (stereo not drawn)	-3	2	1	-1	-11	-3
CCOC(=O)c1ccc(-c2ccc(C=O)o2)cc1	-4	-27*	-5	0	-11	15
COc1cc(NC(=O)CSc2nc3ncnc(N)c3[nH]2)c(C(=O)O)cc1OC	nt	-31*	2	nt	nt	-3
N=c1c(C(=O)NCc2ccco2)cc2c(=O)n3ccccc3nc2n1CCc1ccccc1	38	-5	130*	12	12	9
O=C(N/N=C/c1ccc2c(c1)OCO2)C1COc2ccccc2O1 (stereo not drawn)	-2	0	-3	-1	18	-4
CC(=O)Nc1ccc(NC(=O)[C@H](C)NC(=O)c2ccco2)cc1	nt	3	6	nt	nt	-5
O=C(CCn1c(=S)oc2ccccc21)Nc1cccc(F)c1	0	-1	-5	0	-26	129*
CN1CCc2c(C#N)c(N3CCOCC3)nc(NCC3CCCO3)c2C1 (stereo not drawn)	6	-2	70*	33	1	1
CC(C)c1ccc(C2C3CSCC=C3C(C#N)=C(N)C2(C#N)C#N)cc1 (stereo not drawn)	-24	3	16*	-9	-27	12
CNc1ccc2c3c(cccc13)C(=O)N(C)C2=O	nt	?	i	nt	nt	88*
CCOc1ccc(C(C)=O)cc1Cn1c(=O)oc2ccccc21	nt	1	-2	nt	nt	2
COCCNC(=O)C(=O)NCC1OCCCN1S(=O)(=O)c1cccs1 (stereo not drawn)	-4	-2	0	-1	-11	0
O=C(CCCN1C(=O)c2cccc3cccc(c23)C1=O)NCc1cccs1	-4	0	2	0	-4	2
CCOC(=O)/C(C#N)=C\C=C1C=CN(C)C=C1	-86	?	51*	nt	-328	-21
O=C(O)C1Nc2c(cccc2C(F)(F)F)C2C=CCC12 (stereo not drawn)	nt	-29*	-1	nt	nt	3
CCN1CCc2nc3sc(C(=O)N4CCc5ccccc5C4)c(N)c3cc2C1	nt	0	1	nt	nt	6
CCOC(=O)c1c(C)[nH]c(C)c1C(=O)COC(=O)c1ccc(Cl)nc1	nt	nt	nt	nt	nt	1
N=c1c(C(=O)NCC2CCCO2)cc2c(=O)n3ccccc3nc2n1Cc1ccccc1Cl (stereo not drawn)	nt	-46*	188*	nt	nt	3
COC(=O)/C=C1\C(=O)N(c2nc3ccc(OC)cc3s2)C(=S)N1c1ccc(F)cc1	-5	-1	?	-2	-20	-1
COc1ccccc1N(CC(=O)N1CCN(c2ccc(F)cc2)CC1)S(=O)(=O)c1ccc(C)cc1	nt	0	1	nt	nt	-3
O=C1Nc2ccccc2SC(c2ccccc2)C1O (stereo not drawn)	-10	-6	-1	1	67*	-2
CCCn1nc(NC(=O)C(C)(C)C)c2cc3cc(OC)ccc3nc21	nt	0	67*	nt	nt	3
CC1=NN(C(=O)c2ccc(Cn3cc([N+](=O)[O-])cn3)cc2)C(O)(C(F)(F)F)C1 (stereo not drawn)	5	-1	-2	-1	-10	-2
O=C(NC(Cc1ccccc1)C(=O)O)/C(=C/c1ccc(Br)cc1)NC(=O)c1ccc(Br)o1 (stereo not drawn)	nt	-1	24*	nt	nt	-3
O=S(=O)([N-]c1nc2ccccc2nc1-[n+]1ccccc1)c1ccccc1	2	1	3	0	-18	4
SMILES	Runt-SMMHC FRET	MEX-5 binding	RanGTP-Impb inh	Runt-CBFb FRET	EBV gp42 block	LANA-H2B inh
CCN1CC=C2C(C1)C(c1ccc(Cl)s1)C(C#N)=C(N)C2(C#N)C#N (stereo not drawn)	82*	?	50*	36	88*	6
COC(=O)CC(=O)CSc1nc2c(cc1C#N)CCCCC2	36	1	8	35	-16	-4
Nc1nc(O)c(N=Nc2ccc(S(N)(=O)=O)cc2)c(=O)[nH]1	nt	1	0	nt	nt	0
O=C(O)C(=O)/C(=C\c1cccc2ccccc12)c1ccc2ccccc2n1	80*	-40*	63*	19	-22	7
COc1ccc(CNC(=O)CN(c2ccccc2OC)S(=O)(=O)c2cccs2)cc1	nt	nt	nt	nt	nt	-2
c1coc(-c2ccnc3ncnn23)c1	-2	-1	-4	4	-8	4
COC(=O)C1=C(N)Oc2cc(N(C)C)ccc2C1c1ccccc1OC (stereo not drawn)	-39	2	24*	-14	-13	0
O=C(Cc1ccc(F)cc1)Nc1ccc(S(=O)(=O)N2CCCCC2)cc1	1	-4	-3	0	-6	-2
CC(C)CC(=O)NC(NC(=S)Nc1cccc2cccnc12)C(Cl)(Cl)Cl (stereo not drawn)	4	-2	6	6	1	1
CNC(=O)c1c(NC(=O)c2ccc(S(=O)(=O)N3CCCc4ccccc43)cc2)sc2c1CCN(C)C2	-48	?	28*	-262	-39	1
Cc1cc([N+](=O)[O-])nn1CC(=O)NNC(=S)Nc1ccc([N+](=O)[O-])cc1	-2	-37*	-3	0	5	3
C[C@]12CC[C@@H]3c4ccc(O)cc4[C@@H](O)C[C@H]3[C@@H]1CC[C@@H]2O	3	-1	-1	-1	-11	26*
Cc1cccnc1Nc1nc(-c2ccccn2)cs1	1	9	-2	0	-1	-7
O=C(Nc1cccc(NC(=O)c2ccco2)c1)c1ccc([N+](=O)[O-])cc1	-2	-1	75*	0	-2	2
O=C(COc1ccc(Br)cc1CO)Nc1ccc(S(=O)(=O)N2CCCCC2)cc1	nt	nt	nt	nt	nt	+
COc1ccc(OC)c(-n2c(Cn3c(-c4ccccn4)nc4ccccc43)n[nH]c2=S)c1	8	0	2	5	-4	14*
COc1ccc(/C=C2\CCCc3c2nc2ccc(C)cc2c3C(=O)O)cc1O	0	-5	6	5	1	0
Cc1nn(-c2ccccc2)c2c1C(c1ccccc1)C(C#N)=C(N)O2 (stereo not drawn)	2	1	1	-2	131*	0
O=c1nc2n(Cc3ccccc3)c3ccccc3cc-2c(=O)[nH]1	82*	-5	89*	63*	-15	1
COc1ccc(N2CCN(C(CNC(=O)C3CCCCC3)c3ccco3)CC2)cc1 (stereo not drawn)	nt	0	10	nt	nt	1
CCN(CC)c1ccc(N=Nc2ncn[nH]2)cc1	-16	-52*	-10	-12	-42	5
O=[N+]([O-])c1ccc(NC(=S)N2CCOCC2)cc1	1	-2	-4	2	-11	4
Cc1noc(C)c1CSc1nc2ccccc2c(=O)n1-c1ccccc1	1	1	0	0	-9	1
O=S(=O)(O)c1cc(O)c2c(O)c(N=Nc3cc(Cl)ccc3O)c(S(=O)(=O)O)cc2c1	nt	-46*	57*	nt	nt	-3
CCOc1ccc(C2C(C(=O)C3CC3)N3C=C(C#N)C=CC3C2(C#N)C#N)cc1 (stereo not drawn)	1	-1	30*	2	-5	0
CCOC(=O)C(=CNc1ccc(NC2=NCC(C)S2)cc1)C(=O)OCC (stereo not drawn)	1	-2	4	-5	-3	4

Screens: PubChem BioAssay, several laboratories
